Screens (PubChem BioAssay)
SUMO HTRF inh: inhibitors of human SUMOylation (UBC9); HTRF SUMOylation assay, SAE1/SAE2 + UBC9, in vitro; inhibition, % at 35 µM; actives 0.36% (n = 290,000); in the data active = inhibition above about 50%, passing the limit was not always enough; inconclusive = no clear call, values can overlap the other calls
Target sequence (P63279 whole entry, looked up): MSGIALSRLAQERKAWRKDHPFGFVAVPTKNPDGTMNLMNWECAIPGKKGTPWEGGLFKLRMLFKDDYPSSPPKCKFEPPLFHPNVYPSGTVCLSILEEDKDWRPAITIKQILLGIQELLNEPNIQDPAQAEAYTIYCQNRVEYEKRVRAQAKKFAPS
DTT redox prof: compounds producing H2O2 with reducing agent – biochemical, NIH compound library profiling, artefact control for MLSCN library redox annotation, primary screen; AID 878; activation, % at 10 µM; DTT-dependent redox cycling H2O2, phenol red/HRP absorbance; 100% = 100 µM peroxide control, 0% = buffer; actives 0.03% (n = 200,000);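 active = activation of at least 50% relative to the plate's high and low controls in the primary single-dose screen; inactive = activation below 50%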;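 note: compound incubated with DTT at 0.8 mM final as the reducing agent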
Apaf1 inhib: inhibitors of human Apaf-1 apoptosome; actives 0.71% (n = 330,000); AID 489030; inhibition, % at 20 µM; reconstituted apoptosome caspase-3 activity, DEVD-Rh110 fluorescence; active = inhibition of at least 40% at 20 µM;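 note: plate controls were DMSO wells for no effect and DEVD-CHO caspase inhibitor wells for full effect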
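Assay system: Apoptosome proteins | Medium: pH 7.5 Hepes buffer with CHAPS, BSA, DTT | Also added: Cytochrome c and DEVD-Rh110 substrate | Times: 30 min plus 50 min, RT | Detection: Rhodamine 110 fluorescence at Ex 480/Em 540 nm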
HKDC1 inh: inhibitors of human hexokinase HKDC1; recombinant HKDC1, G6PDH/diaphorase resazurin coupled fluorescence; inhibition, % at 20 µM; AID 493160; Q2TB90; actives 0.16% (n = 340,000);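 active = inhibition above about 35% when tested at 20 µM, limit read from the data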;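 note: plate controls were DMSO wells with enzyme for no effect and DMSO wells lacking enzyme for full effect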
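test system = in-house recombinant HK5 (HKDC1) enzyme | amount = HKDC1 at 5 µg/mL | control set = DMSO-enzyme wells negative, buffer-substituted wells positive | compound = one dose of 20 µM, 1% DMSO | schedule = reaction time 90 min, room temperature, protected from light | technique = resorufin fluorescence at 613 nm | reagent = glucose with 1 mM ATP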
GSTO1 inh: blocks human GSTO1 in RBBP9 counter-screen; recombinant GSTO1, activity-based probe fluorescence polarization; inhibition, % at 5.96 µM; actives 1.1% (n = 300,000);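 active = inhibition above the campaign mean inhibition plus 3 SD, cut at about 35% in these data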;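 note: 0% = GSTO1-1 with DMSO and 100% = wells lacking GSTO1-1 enzyme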
Target sequence (P78417 whole entry, looked up): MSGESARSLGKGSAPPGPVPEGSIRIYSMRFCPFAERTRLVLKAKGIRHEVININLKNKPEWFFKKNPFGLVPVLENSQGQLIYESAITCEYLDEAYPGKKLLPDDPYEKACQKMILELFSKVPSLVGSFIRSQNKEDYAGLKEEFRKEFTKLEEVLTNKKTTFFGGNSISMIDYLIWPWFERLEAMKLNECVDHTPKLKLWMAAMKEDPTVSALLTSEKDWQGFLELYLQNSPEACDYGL
HKDC1 act conf2: HKDC1 (human) activation, single-dose confirmed. shares compounds with HKDC1 inh. recombinant HKDC1, G6PDH/diaphorase resazurin fluorescence; stronger effect = lower value. inhibition, % at 20 µM. actives 14% (n = 740);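 active = inhibition at or below a set negative limit, negative inhibition meaning the enzyme was activated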
The depositor's hits bear a star; u = inconclusive; x = no result given. In the library only some 1.4% were active in any assay of this set; here they are far more common.

SMILES | SUMO HTRF inh | DTT redox prof | Apaf1 inhib | HKDC1 inh | GSTO1 inh | HKDC1 act conf2
CC(NNC(=S)N1CCN(c2ccccn2)CC1)c1nccc2ccccc12 (configuration not stated) | x | x | x | -42 | x | -75*
CC[C@@H](NS(=O)(=O)c1ccc(C)cc1)C(=O)Oc1ccc2c3c(c(=O)oc2c1)CCC3 | 32 | -1 | 7 | 34 | 10 | 1
COc1cc(OC)c2c(-c3ccccc3)cc(=O)oc2c1C(CC(=O)N1CCOCC1)c1ccc2c(c1)OCO2 (configuration not stated) | 12 | x | 18 | 4 | 10 | x
O=c1c2ccccc2nc2n1CCC2 | 73* | 0 | -1 | 82* | 4 | 67
CC(C)Cn1c(N)c(C(=O)CSc2nc3ncc(Cl)cc3[nH]2)c(=O)n(C)c1=O | x | x | 16 | 4 | -13 | x
Cc1nc(NC(=O)C2CC2)sc1C(=O)Nc1ccccc1Cl | -5 | x | -4 | -2 | x | x
COCCNc1ccc([N+](=O)[O-])cc1C(=O)Nc1cccc(C)n1 | 13 | 0 | 0 | -58 | 2 | -14
CCCCOc1ccc(C(=O)N2CCN(CC(=O)Nc3ccc(C)cc3)CC2)cc1OC | 11 | x | 12 | -3 | 0 | x
NS(=O)(=O)c1ccc(N/N=C/c2ccc(O)c(O)c2O)c([N+](=O)[O-])c1 | u | x | x | 36* | x | -11
COc1ccc(C(=O)c2coc3c2C(=O)C(=O)c2ccccc2-3)cc1 | 16 | x | 20 | 61* | 24 | 45
CCC1C/C(=C\c2cccnc2)C(=O)/C(=C/c2cccnc2)C1 (configuration not stated) | 8 | -1 | x | 35* | x | 33
Cc1ccc(C(=O)N(C)Cc2ccccc2)cc1S(=O)(=O)N1CCOCC1 | 2 | x | -2 | 5 | 3 | x
CCN(CC)CCN(C(=O)c1ccc(C(=O)c2ccccc2)cc1)c1nc2cc3c(cc2s1)OCO3 | 0 | x | 27 | 1 | 5 | x
Cc1ccc(C(=O)N(C)CCOc2ccccc2)cc1S(=O)(=O)N1CCOCC1 | x | x | -2 | -6 | x | x
Cc1cc2c(cc1S(=O)(=O)CCC(=O)NCCc1ccccc1)OCC(=O)N2 | 1 | x | 5 | -5 | 11 | x
CCC(=O)OC1(C)C(=O)C2=COC(c3ccc(OC)cc3)=CC2=C(Br)C1=O (configuration not stated) | 8 | x | 22 | 45* | 33 | 30
CC(=NNC(=S)N1CC2CCC(CC2)C1)c1ccncn1 | x | x | x | -54 | x | -61*
COc1ccc(-c2sc3cc(OC)ccc3c2-c2ccc(OCCN3CCOCC3)cc2)cc1 | x | x | 31 | 8 | x | x
CCC(=O)OC1(C)C(=O)C=C2C=C(c3ccc(C#N)cc3)OC=C2C1=O (configuration not stated) | x | x | 6 | 12 | 20 | x
CCN(CC)c1ccc2c(c1)oc(=O)c1c(Cl)cc(=O)oc12 | 8 | 1 | 0 | 49* | 25 | 48
O=C1Cc2ccccc2C(=O)N1c1ccccc1 | 26 | x | 15 | 2 | -2 | x
Cc1ccc(C(=O)CSc2n[nH]c(-c3ccco3)n2)cc1C | 1 | 4 | 5 | 31 | 4 | 31
O=C1CC(N2CCN(c3ccc(F)cc3)CC2)C(=O)N1c1ccc2c(c1)OCO2 (configuration not stated) | -9 | 1 | 3 | -9 | -1 | x
Cc1cccc(C)c1Nc1nnc(SCc2cn3cccc(C)c3n2)s1 | 1 | 1 | 3 | 34 | -4 | 54
Cc1cc(C)c(OCC(=O)OCC(=O)N(C)C2CCS(=O)(=O)C2)c(C)c1 (configuration not stated) | x | x | 2 | 1 | 6 | x
SMILES | SUMO HTRF inh | DTT redox prof | Apaf1 inhib | HKDC1 inh | GSTO1 inh | HKDC1 act conf2
Cc1[nH]c2ccccc2c1C1=CC(=O)C=CC1=O | x | x | x | 58* | x | 53
O=C(NNC(=S)Nc1ccc(Cl)c(Cl)c1)c1ccccn1 | -113 | -2 | -6 | -57 | -3 | -74*
O=c1c2ccccc2nc(/C=C/c2cccnc2)n1Cc1ccccc1 | 82* | 0 | x | 81* | x | 61
CC(=O)n1cc(N(C(=O)CCl)c2ccc(C)cc2)c2ccccc21 | 9 | x | 6 | 41* | 70* | 15
COc1cc(/C=C2/C(=O)NN(c3ccc(Cl)c(Cl)c3)C2=O)cc([N+](=O)[O-])c1O | 13 | x | x | 50* | 17 | 33
O=c1c2ccccc2nc2n1CCCCC2 | 9 | 0 | -4 | -8 | 22 | x
Cc1cc(C)n(Cc2ccc(C(=O)N/N=C/c3ccc(-c4ccc([N+](=O)[O-])cc4)o3)o2)n1 | x | x | -5 | 66* | 36* | 31
Cc1cc(OCC(=O)OCC(=O)N(C)Cc2ccccc2C)ccc1Cl | x | x | 17 | 1 | x | x
O=C1c2ccccc2-c2onc3ccc(Oc4ccccc4)c1c23 | 20 | 0 | 22 | 34 | 6 | 28
CCn1cc(Cl)c(C(=O)Nc2nccs2)n1 | 12 | x | 0 | -6 | x | x
COc1ccc(CC(=O)NC(C)c2ccc3ccccc3c2)cc1 (configuration not stated) | 0 | x | -2 | -3 | 27 | x
CN(C)c1ccc(C=c2c3ccccc3n3c2cc(-c2ccc(Cl)cc2)[n+]3C)cc1 | x | x | x | 18 | x | x
Cc1cnc(C(=O)OCC(=O)N(Cc2ccccc2)C(C)(C)C)cn1 | x | x | 1 | -3 | x | x
COc1ccc2c(c1OC)C(=O)N1C2SC(C)(C)[C@H]1C(=O)NC(C)C (some centres not stated) | 2 | x | 3 | 3 | 1 | x
CCOc1ccccc1NC(=O)COC(=O)c1c[nH]c2ccccc12 | x | x | 13 | 5 | x | x
O=c1cc(-c2ccc(Cl)c(Cl)c2)[nH][nH]1 | -5 | 0 | 26 | -2 | 19 | x
CC(=O)NC1C(=O)N(CCN2CCOCC2)c2ccc(Br)cc21 (configuration not stated) | 62* | x | 3 | 81* | -4 | 61
C=C(c1ccccc1Cl)[n+]1ccccc1 | 5 | x | -1 | 4 | 5 | x
COCC(=O)Nc1cc(Cl)ccc1C | 6 | -1 | 3 | 5 | 4 | x
[S-]c1nnc(-c2ccc(Br)cc2)n1-c1ccccc1.[Zn+2] | 29 | x | -5 | 49* | -3 | 26
CC(=O)Nc1ccc(C2=NNC(=Nc3ccc(S(=O)(=O)N4CCOCC4)cc3)SC2)cc1 | 28 | x | -11 | -339 | -19 | -234*
Nc1ccc(S(=O)(=O)c2cc(O)c3ccccc3c2O)cc1 | x | x | x | 55* | x | 69
CC(C)N(C(=O)CSc1ccc(S(=O)(=O)N2CCCCC2)cn1)C(C)C | x | x | -3 | -3 | x | x
Cc1sc(-c2ccccn2)nc1OC(=O)c1ccc(F)cc1F | 18 | -2 | x | -50 | -1 | -27
